From ChEMBL document CHEMBL1142065, “In vitro and in vivo activities of a new cephalosporin, FR264205, against Pseudomonas aeruginosa” (2007)
In brackets after ≈: the same amount, converted by molar mass. Activity calls are given as the source filed them. The rule behind the calls is not given here.

Key:
[1] = system: Pseudomonas aeruginosa; assay: Antibacterial activity against Pseudomonas aeruginosa PAO4069 expressing inducible AmpC; type: functional
How it was run: (§1)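 Agar dilution MIC per NCCLS (CLSI) M7-A7 on Mueller-Hinton agar with twofold serial drug dilutions. Inoculum 10^4 CFU per spot, aerobic incubation 18 to 20 h at 35°C. MIC is the lowest concentration preventing visible growth.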

[2] = system: Escherichia coli; assay: Antibacterial activity against Escherichia coli C600 expressing ESBL TEM6; type: functional
How it was run: (§2)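 MIC by agar dilution (CLSI M7-A7) on Mueller-Hinton agar with twofold serial drug dilutions; 10^4 CFU spotted per spot; aerobic incubation 18 to 20 h at 35°C; MIC read as lowest concentration preventing visible growth.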

[3] = system: Escherichia coli; assay: Antibacterial activity against Escherichia coli C600 expressing ESBL TEM9; type: functional; how it was run: as §2
[4] = system: Pseudomonas aeruginosa; assay: Antibacterial activity against Pseudomonas aeruginosa 93; type: functional; how it was run: as §2
[5] = system: Escherichia coli; assay: Antibacterial activity against Escherichia coli C600 expressing OXA1; type: functional; how it was run: as §2
[6] = system: Pseudomonas aeruginosa; assay: Efficacy against Pseudomonas aeruginosa 93 pulmonary infection in mouse assessed as reduction in bacterial counts at 10 mg/kg, sc; type: functional, organism-based; design: dose 10 mg/kg
How it was run: (§3)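 Male ICR mice (4 weeks), made neutropenic with cyclophosphamide 200 mg/kg ip 4 days before infection. Under pentobarbital anesthesia (50 mg/kg iv) they were challenged intranasally with 3.30 log10 CFU of strain 93, grown on tryptic soy agar 35°C 20 h and suspended in saline. Dosed sc twice daily for 3 days from 3 h post-infection. Lung viable counts taken the day after last dose; 6 mice/dose.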

[7] = system: Pseudomonas aeruginosa; assay: Efficacy against Pseudomonas aeruginosa 93 pulmonary infection in mouse assessed as reduction in bacterial counts at 2 mg/kg, sc; type: functional, organism-based; design: dose 2 mg/kg; how it was run: as §3
[8] = system: Escherichia coli; assay: Antibacterial activity against Escherichia coli C600 expressing ESBL TEM4; type: functional; how it was run: as §2
[9] = system: Escherichia coli; assay: Antibacterial activity against Escherichia coli C600 expressing ESBL TEM3; type: functional; how it was run: as §2
[10] = system: Escherichia coli; assay: Antibacterial activity against Escherichia coli C600 expressing TEM2; type: functional; how it was run: as §2
[11] = system: Escherichia coli; assay: Antibacterial activity against Escherichia coli C600 expressing ESBL OXA2; type: functional; how it was run: as §2
[12] = system: Pseudomonas aeruginosa; assay: Antibacterial activity against Pseudomonas aeruginosa FP1380 expressing constitutive AmpC; type: functional; how it was run: as §2
[13] = system: Pseudomonas aeruginosa; assay: Antibacterial activity against Pseudomonas aeruginosa PAO1; type: functional; how it was run: as §1
[14] = system: Pseudomonas aeruginosa; assay: Antibacterial activity against Pseudomonas aeruginosa PAO4222; type: functional; how it was run: as §1
[15] = system: Escherichia coli; assay: Antibacterial activity against Escherichia coli C600 expressing TEM1; type: functional; how it was run: as §2
[16] = system: Escherichia coli; assay: Antibacterial activity against Escherichia coli C600 expressing ESBL TEM5; type: functional; how it was run: as §2
[17] = system: Pseudomonas aeruginosa; assay: Antibacterial activity against Pseudomonas aeruginosa KG3056 producing MexCD-OprJ efflux pump; type: functional; how it was run: as §1
[18] = system: Pseudomonas aeruginosa; assay: Antibacterial activity against Pseudomonas aeruginosa PAO1456 expressing constitutive AmpC; type: functional; how it was run: as §1
[19] = system: Escherichia coli; assay: Antibacterial activity against Escherichia coli C600 expressing ESBL CTX-M3; type: functional; how it was run: as §2
[20] = system: Escherichia coli; assay: Antibacterial activity against Escherichia coli C600 expressing ESBL SHV3; type: functional; how it was run: as §2
[21] = system: Pseudomonas aeruginosa; assay: Antibacterial activity against imipenem-resistant Pseudomonas aeruginosa; type: functional; how it was run: as §1
[22] = system: Escherichia coli; assay: Antibacterial activity against Escherichia coli C600 expressing SHV1; type: functional; how it was run: as §2
[23] = system: Escherichia coli; assay: Antibacterial activity against Escherichia coli C600 expressing ESBL CTX-M18; type: functional; how it was run: as §2
[24] = system: Escherichia coli; assay: Antibacterial activity against Escherichia coli C600; type: functional; how it was run: as §2
[25] = system: Pseudomonas aeruginosa; assay: Reduction in susceptibility against Pseudomonas aeruginosa PAO1 after single passage; type: functional, organism-based
How it was run: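 PAO1 passaged daily for five consecutive days in fresh Mueller-Hinton broth with twofold drug dilution series. Each next inoculum came from the tube at one-fourth the MIC. MIC change was followed across passages.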

[26] = system: Escherichia coli; assay: Antibacterial activity against Escherichia coli C600 expressing ESBL TEM7; type: functional; how it was run: as §2
[27] = system: Escherichia coli; assay: Antibacterial activity against Escherichia coli C600 expressing ESBL TEM8; type: functional; how it was run: as §2
[28] = system: Pseudomonas aeruginosa; assay: Antibacterial activity against Pseudomonas aeruginosa KG4001 producing MexEF-OprN efflux pump; type: functional; how it was run: as §1
[29] = system: Escherichia coli; assay: Antibacterial activity against Escherichia coli C600 expressing ESBL SHV2; type: functional; how it was run: as §2
[30] = system: Escherichia coli; assay: Antibacterial activity against Escherichia coli C600 expressing ESBL SHV4; type: functional; how it was run: as §2
[31] = system: Pseudomonas aeruginosa; assay: Antibacterial activity against ceftazidime-resistant Pseudomonas aeruginosa; type: functional; how it was run: as §1
[32] = system: Pseudomonas aeruginosa; assay: Antibacterial activity against Pseudomonas aeruginosa 22029 expressing metallo beta lactamase; type: functional; how it was run: as §1
[33] = system: Pseudomonas aeruginosa; assay: Antibacterial activity against Pseudomonas aeruginosa KG2212 producing MexAB-OprM efflux pump; type: functional; how it was run: as §1
[34] = system: Pseudomonas aeruginosa; assay: Antibacterial activity against Pseudomonas aeruginosa KG4545 producing MexXY efflux pump; type: functional; how it was run: as §1
[35] = system: Pseudomonas aeruginosa; assay: Antibacterial activity against ciprofloxacin-resistant Pseudomonas aeruginosa; type: functional; how it was run: as §1
[36] = system: Pseudomonas aeruginosa; assay: Antibacterial activity against Pseudomonas aeruginosa; type: functional; how it was run: as §1
[37] = system: Pseudomonas aeruginosa; assay: Efficacy against Pseudomonas aeruginosa 93 assessed as reduction in bacterial counts in mouse urinary tract infection model at 0.5 mg/kg; type: functional, organism-based; design: dose 0.5 mg/kg; conditions: Urine
How it was run: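 Female ICR mice (4 weeks) were denied water 1 day. Under pentobarbital anesthesia they received 4.32 log10 CFU of strain 93 via the […], which was then clamped 5 h. Dosed sc at 5 h post-challenge plus twice daily for 2 days. Bilateral kidney viable counts taken the day after last treatment; 6 mice/dose.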

Q: How did the MIC [1] turn out when CC(C)(O/N=C(\C(=O)N[C@@H]1C(=O)N2C(C(=O)[O-])=C(C[n+]3ccccc3)CS[C@H]12)c1csc(N)n1)C(=O)O [CEFTAZIDIME] was run?
A: Its MIC is 2 µg/mL (≈ 3.66 µM).

Q: What about the MIC [2] of the same compound?
A: Its MIC is 64 µg/mL (≈ 117 µM).

Q: And the MIC [3]?
A: The MIC was 32 µg/mL (≈ 58.5 µM).

Q: What about the MIC [4] of the same compound?
A: The MIC was 1 µg/mL (≈ 1.83 µM).

Q: And the MIC [5]?
A: Its MIC is 0.5 µg/mL (≈ 0.915 µM).

Q: What about the Activity [6] of the same compound?
A: The Activity was “Active”.

Q: What about the Activity [7] of the same compound?
A: The Activity was “Active”.

Q: And the MIC [8]?
A: The MIC was 32 µg/mL (≈ 58.5 µM).

Q: What about the MIC [9] of the same compound?
A: Its MIC is 32 µg/mL (≈ 58.5 µM).

Q: And the MIC [10]?
A: The MIC was 1 µg/mL (≈ 1.83 µM).

Q: What about the MIC [11] of the same compound?
A: The MIC was 4 µg/mL (≈ 7.32 µM).

Q: And the MIC [12]?
A: Its MIC is greater than 128 µg/mL.

Q: And the MIC [13]?
A: The MIC was 2 µg/mL (≈ 3.66 µM).

Q: And the MIC [14]?
A: Its MIC is 2 µg/mL (≈ 3.66 µM).

Q: And the MIC [15]?
A: Its MIC is 0.25 µg/mL (≈ 0.457 µM).

Q: What about the MIC [16] of the same compound?
A: The MIC was 32 µg/mL (≈ 58.5 µM).

Q: What about the MIC [17] of the same compound?
A: The MIC was 0.5 µg/mL (≈ 0.915 µM).

Q: And the MIC [18]?
A: The MIC was 32 µg/mL (≈ 58.5 µM).

Q: What about the MIC [19] of the same compound?
A: Its MIC is 4 µg/mL (≈ 7.32 µM).

Q: What about the MIC [20] of the same compound?
A: Its MIC is greater than 128 µg/mL.

Q: And the MIC50 [21]?
A: The MIC50 was 4 µg/mL (≈ 7.32 µM).

Q: What about the MIC90 [21] of the same compound?
A: Its MIC90 is 16 µg/mL (≈ 29.3 µM).

Q: And the MIC [22]?
A: The MIC was 1 µg/mL (≈ 1.83 µM).

Q: And the MIC [23]?
A: Its MIC is 4 µg/mL (≈ 7.32 µM).

Q: What about the MIC [24] of the same compound?
A: The MIC was 0.25 µg/mL (≈ 0.457 µM).

Q: What about the Activity [25] of the same compound?
A: The Activity was “Active”.

Q: And the MIC [26]?
A: The MIC was 64 µg/mL (≈ 117 µM).

Q: What about the MIC [27] of the same compound?
A: The MIC was 128 µg/mL (≈ 234 µM).

Q: What about the MIC [28] of the same compound?
A: Its MIC is 2 µg/mL (≈ 3.66 µM).

Q: What about the MIC [29] of the same compound?
A: The MIC was 128 µg/mL (≈ 234 µM).

Q: What about the MIC [30] of the same compound?
A: Its MIC is 128 µg/mL (≈ 234 µM).

Q: What about the MIC50 [31] of the same compound?
A: The MIC50 was 64 µg/mL (≈ 117 µM).

Q: What about the MIC90 [31] of the same compound?
A: The MIC90 was 128 µg/mL (≈ 234 µM).

Q: What about the MIC [32] of the same compound?
A: Its MIC is greater than 128 µg/mL.

Q: What about the MIC [33] of the same compound?
A: Its MIC is 2 µg/mL (≈ 3.66 µM).

Q: And the MIC [34]?
A: Its MIC is 2 µg/mL (≈ 3.66 µM).

Q: What about the MIC50 [35] of the same compound?
A: Its MIC50 is 8 µg/mL (≈ 14.6 µM).

Q: And the MIC90 [35]?
A: The MIC90 was 64 µg/mL (≈ 117 µM).

Q: And the MIC50 [36]?
A: Its MIC50 is 2 µg/mL (≈ 3.66 µM).

Q: And the MIC90 [36]?
A: The MIC90 was 16 µg/mL (≈ 29.3 µM).

Q: What does the source list for C[C@@H](O)[C@H]1C(=O)N2C(C(=O)O)=C(SCCNC=N)C[C@H]12 [IMIPENEM ANHYDROUS]?
A: MIC [1]: 1 µg/mL (≈ 3.34 µM); MIC [2]: 0.25 µg/mL (≈ 0.835 µM); MIC [3]: 0.25 µg/mL (≈ 0.835 µM); MIC [4]: 1 µg/mL (≈ 3.34 µM); MIC [5]: 0.25 µg/mL (≈ 0.835 µM); Activity [6]: Active; Activity [7]: Active; MIC [8]: 0.25 µg/mL (≈ 0.835 µM); MIC [9]: 0.25 µg/mL (≈ 0.835 µM); MIC [10]: 0.25 µg/mL (≈ 0.835 µM); MIC [11]: 0.25 µg/mL (≈ 0.835 µM); Activity [37]: Active; MIC [12]: 0.5 µg/mL (≈ 1.67 µM); MIC [13]: 4 µg/mL (≈ 13.4 µM); MIC [14]: 1 µg/mL (≈ 3.34 µM); MIC [15]: 0.125 µg/mL (≈ 0.418 µM); MIC [16]: 0.25 µg/mL (≈ 0.835 µM); MIC [17]: 0.5 µg/mL (≈ 1.67 µM); MIC [18]: 1 µg/mL (≈ 3.34 µM); MIC [19]: 0.25 µg/mL (≈ 0.835 µM); MIC [20]: 0.25 µg/mL (≈ 0.835 µM); MIC [21]: 16 µg/mL (≈ 53.4 µM); MIC50 [21]: 16 µg/mL (≈ 53.4 µM); MIC90 [21]: 32 µg/mL (≈ 107 µM); MIC [22]: 0.25 µg/mL (≈ 0.835 µM); MIC [23]: 0.25 µg/mL (≈ 0.835 µM); MIC [24]: 0.25 µg/mL (≈ 0.835 µM); Activity [25]: Active; MIC [26]: 0.25 µg/mL (≈ 0.835 µM); MIC [27]: 0.25 µg/mL (≈ 0.835 µM); MIC [28]: 1 µg/mL (≈ 3.34 µM); MIC [29]: 0.25 µg/mL (≈ 0.835 µM); MIC [30]: 0.25 µg/mL (≈ 0.835 µM); MIC50 [31]: 16 µg/mL (≈ 53.4 µM); MIC90 [31]: 32 µg/mL (≈ 107 µM); MIC [32]: 128 µg/mL (≈ 428 µM); MIC [33]: 1 µg/mL (≈ 3.34 µM); MIC [34]: 1 µg/mL (≈ 3.34 µM); MIC50 [35]: 8 µg/mL (≈ 26.7 µM); MIC90 [35]: 16 µg/mL (≈ 53.4 µM); MIC50 [36]: 2 µg/mL (≈ 6.68 µM); MIC90 [36]: 16 µg/mL (≈ 53.4 µM)
